From ChEMBL document CHEMBL3286094, “Synthesis and biological evaluation of novel bisbenzimidazoles as Escherichia coli topoisomerase IA inhibitors and potential antibacterial agents” (J Med Chem, 2014) come the findings set out here.

≈ marks a conversion by molar mass, not a printed value.

Assay [1] deals with Escherichia coli. The assay can be described thus: Bactericidal activity against Escherichia coli ATCC 25922 by agar plating method. The class given is functional.
The test system of assay [2] is Escherichia coli. In words: Antibacterial activity against Escherichia coli ATCC 25922 assessed as growth inhibition after 18 to 24 hrs by broth microdilution method. In kind it is functional. For orientation: Broth dilution looks for growth in wells or tubes with falling amounts of substance.
Assay [3] relates to Escherichia coli. The assay can be described thus: Bactericidal activity against Escherichia coli DH5[alpha] by agar plating method. The class given is functional.
The nature of assay [4]: Inhibition of Escherichia coli DNA topoisomerase-1A using supercoiled pHOT1 plasmid DNA as substrate assessed as inhibition of DNA relaxation after 30 mins by agarose gel electrophoresis. Summed up: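 Supercoiled plasmid DNA incubated with E. coli Topo IA in the presence of compound at […]. Relaxation products were resolved by electrophoresis on 1% agarose gel.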
Assay [5] concerns Escherichia coli. The assay can be described thus: Antibacterial activity against Escherichia coli DH5[alpha] assessed as growth inhibition after 18 to 24 hrs by broth microdilution method. In kind it is functional.

In general, MBC refers to the lowest tested concentration that kills the bacteria rather than only halting them. As a reminder, the MIC50 is the lowest concentration that inhibits either 50% of growth or 50% of the strains tested, depending on the study. For orientation: MIC90 means the lowest concentration that inhibits either 90% of growth or 90% of the strains tested, depending on the study. What is called IC50 is the concentration at which inhibition is half-maximal. In the case of `CCN1CCN(c2ccc3nc(-c4ccc5nc(-c6ccc(OC)c(OC)c6)[nH]c5c4)[nH]c3c2)CC1`, the minimum bactericidal concentration (MBC) in the assay with Escherichia coli [1] turned out to be 32 µg/mL (≈ 66.3 µM). For the same compound, in the assay with Escherichia coli [2], the MIC50 came to 16 µg/mL (≈ 33.2 µM) and the MIC90 turned out to be 14.8 µg/mL (≈ 30.7 µM). Besides, in the assay with Escherichia coli [3], the MBC is 16 µg/mL (≈ 33.2 µM). In addition, the IC50 in assay [4] came out at 12.3 µM.

`Oc1ccc(-c2nc3ccc(-c4nc5ccc(N6CCN(c7ncccn7)CC6)cc5[nH]4)cc3[nH]2)cc1`: the MIC50 in the assay with Escherichia coli [5] and with Escherichia coli [2] was above 128 µg/mL in each case. Besides, the IC50 in assay [4] was above 50 µM.

Consider `CCOc1ccc(-c2nc3ccc(-c4nc5ccc(N6CCN(c7ccncc7)CC6)cc5[nH]4)cc3[nH]2)cc1`, for which the MIC50 in the assay with Escherichia coli [5] and with Escherichia coli [2] was above 128 µg/mL in each case. For the same compound, the 50% inhibitory concentration (IC50) in assay [4] is above 50 µM.

Regarding `Oc1ccc(-c2nc3ccc(-c4nc5ccc(N6CCN(c7ccccc7)CC6)cc5[nH]4)cc3[nH]2)cc1`, the MIC50 in the assay with Escherichia coli [5] and in the assay on Escherichia coli [2] was above 128 µg/mL each time. Further, the half-inhibitory concentration (IC50) in assay [4] amounted to 60.3 µM.

`Oc1ccc(-c2nc3ccc(-c4nc5ccc(N6CCN(c7ccc(F)cc7)CC6)cc5[nH]4)cc3[nH]2)cc1`: the MIC50 with Escherichia coli [5] and in the assay with Escherichia coli [2] was above 128 µg/mL in each case. The IC50 in assay [4] is 20.3 µM.

Regarding `Oc1ccc(-c2nc3ccc(-c4nc5ccc(N6CCN(c7ccncc7)CC6)cc5[nH]4)cc3[nH]2)cc1`, the MIC50 with Escherichia coli [5] and with Escherichia coli [2] was above 128 µg/mL each time. The IC50 in assay [4] is above 50 µM.

With `Nc1ccc(N2CCN(c3ccc4nc(-c5ccc6nc(-c7ccc(O)cc7)[nH]c6c5)[nH]c4c3)CC2)cc1`, the MIC50 in the assay with Escherichia coli [5] was 128 µg/mL (≈ 255 µM); in the assay on Escherichia coli [2], above 128 µg/mL. For the same compound, the IC50 in assay [4] stood at 4.7 µM.

Consider `COc1ccc(-c2nc3ccc(-c4nc5ccc(N6CCN(c7ccc(N)cc7)CC6)cc5[nH]4)cc3[nH]2)cc1OC`, for which the MIC50 in the assay on Escherichia coli [5] and with Escherichia coli [2] was above 128 µg/mL each time. The IC50 in assay [4] was found to be 20.3 µM.

Consider `CCCN1CCN(c2ccc3nc(-c4ccc5nc(-c6ccc(O)cc6)[nH]c5c4)[nH]c3c2)CC1`, for which the MIC50 in the assay with Escherichia coli [5] and in the assay with Escherichia coli [2] was above 128 µg/mL in each case. The half-inhibitory concentration (IC50) in assay [4] was determined as 20.8 µM.

`COc1ccc(-c2nc3ccc(-c4nc5ccc(N6CCN(c7ccccc7)CC6)cc5[nH]4)cc3[nH]2)cc1OC`: the MIC50 with Escherichia coli [5] and in the assay with Escherichia coli [2] was above 128 µg/mL throughout. Also, the IC50 in assay [4] was determined as 3.8 µM.

With `N#Cc1ccccc1N1CCN(c2ccc3nc(-c4ccc5nc(-c6ccc(O)cc6)[nH]c5c4)[nH]c3c2)CC1`, the MIC50 in the assay on Escherichia coli [5] and in the assay on Escherichia coli [2] was above 128 µg/mL each time. Moreover, in assay [4], the IC50 amounted to 20.4 µM.

As to `CCN1CCN(c2ccc3nc(-c4ccc5nc(-c6ccc(O)cc6)[nH]c5c4)[nH]c3c2)CC1`, in the assay with Escherichia coli [5], the MIC50 is 64 µg/mL (≈ 146 µM) and the MIC90 was 121 µg/mL (≈ 276 µM). Further, the MIC50 in the assay on Escherichia coli [2] was above 128 µg/mL. Moreover, in the assay on Escherichia coli [3], the MBC worked out at 128 µg/mL (≈ 292 µM). The IC50 in assay [4] stood at 5.8 µM.

For `COc1ccc(-c2nc3ccc(-c4nc5ccc(N6CCN(c7ccccc7C#N)CC6)cc5[nH]4)cc3[nH]2)cc1OC`, the MIC50 with Escherichia coli [5] and in the assay with Escherichia coli [2] was above 128 µg/mL each time. Besides, the half-maximal inhibitory concentration (IC50) in assay [4] was 3.76 µM.

In the case of `O=C(NCCN1CCN(c2ccc3nc(-c4ccc5nc(-c6ccc(O)cc6)[nH]c5c4)[nH]c3c2)CC1)C(F)(F)F`, the MIC50 with Escherichia coli [5] and with Escherichia coli [2] was above 128 µg/mL each time. In assay [4], the IC50 is 45.8 µM.

`COc1ccc(-c2nc3ccc(-c4nc5ccc(N6CCN(CCN(C)C)CC6)cc5[nH]4)cc3[nH]2)cc1OC`: the MIC50 in the assay with Escherichia coli [5] and with Escherichia coli [2] was 128 µg/mL (≈ 244 µM) throughout. Besides, the IC50 in assay [4] was found to be 3 µM.

Regarding `COc1ccc(-c2nc3ccc(-c4nc5ccc(N6CCN(c7ccc(F)cc7)CC6)cc5[nH]4)cc3[nH]2)cc1OC`, the MIC50 in the assay on Escherichia coli [5] and in the assay with Escherichia coli [2] was above 128 µg/mL in each case. In addition, the IC50 in assay [4] is above 50 µM.

In the case of `CCOc1ccc(-c2nc3ccc(-c4nc5ccc(N6CCN(CCNC(=O)C(F)(F)F)CC6)cc5[nH]4)cc3[nH]2)cc1`, the MIC50 in the assay with Escherichia coli [5] amounted to 16 µg/mL (≈ 27.7 µM); in the assay with Escherichia coli [2], 10.4 µg/mL (≈ 18 µM). For the same compound, the MIC90 in the assay on Escherichia coli [5] was found to be 22.5 µg/mL (≈ 39 µM); in the assay with Escherichia coli [2], 20.8 µg/mL (≈ 36 µM). Besides, the minimal bactericidal concentration (MBC) in the assay on Escherichia coli [1] and in the assay on Escherichia coli [3] was 32 µg/mL (≈ 55.4 µM) each time. Also, the IC50 in assay [4] was 50.8 µM.

In the case of `CN(C)CCN1CCN(c2ccc3nc(-c4ccc5nc(-c6ccc(O)cc6)[nH]c5c4)[nH]c3c2)CC1`, the MIC50 in the assay on Escherichia coli [5] was 64 µg/mL (≈ 133 µM); in the assay with Escherichia coli [2] it was above 128 µg/mL. In addition, the concentration for half-maximal inhibition (IC50) in assay [4] was determined as 8 µM.
